# Assay results from ChEMBL document CHEMBL1125656, “Novel indole-2-carboxylates as ligands for the strychnine-insensitive N-methyl-D-aspartate-linked glycine receptor” (J Med Chem, 1991).
# pIC50, pKi: −log10 of the molar value.
# Molecular target: Glutamate NMDA receptor
# Experiment: Inhibition of strychnine-insensitive [3H]glycine binding to the N-methyl-D-aspartate glutamate receptor of synaptic plasma membranes(SPM) prepared from rat forebrain
# Assay type: cell-free
# Method in brief: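 Rat forebrain synaptic plasma membranes (male Sprague-Dawley, 30–45 days old), Triton X-100-washed; 0.2–0.4 mg incubated with 10 nM [3H]glycine and a range of compound concentrations in triplicate, in 50 mM Tris/acetate pH 7.4, for 10 min at 2 °C. Bound ligand separated by centrifugation (12000g, 15 min, 4 °C) or GF/B filtration, then scintillation counted. Nonspecific binding set with 100 μM glycine. Ki derived by logit-log analysis.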
row,SMILES,pKi
1,O=C(O)Cc1c(C(=O)O)oc2ccccc12,< 4.00
2,COc1ccc2[nH]c(C(=O)O)cc2c1,< 4.00
3,O=C(O)c1cc2cc(Cl)ccc2[nH]1 [5-CHLOROINDOLE-2-CARBOXYLIC ACID],< 4.00
4,O=C(O)CCCc1c(C(=O)O)[nH]c2ccccc12,< 4.00
5,O=C(O)c1cc2cc(Br)ccc2[nH]1,< 4.00
6,CCOC(=O)Cc1c(C(=O)OCCCN(C)C)[nH]c2cc(Cl)ccc12,< 4.00
7,O=C(O)c1cc2ccccc2[nH]1 [INDOLE-2-CARBOXYLIC ACID],< 4.00
8,Cn1c(C(=O)O)c(CC(=O)O)c2ccccc21,< 4.00
9,O=C(O)c1cc2c(C(=O)O)cccc2[nH]1,< 4.00
10,O=C(O)c1[nH]c2ccccc2c1CCO,< 4.52
11,CN(C)CCCNC(=O)Cc1c(C(=O)O)[nH]c2cc(Cl)ccc12,< 4.52
12,O=C(O)CC1c2ccccc2OC1C(=O)O (stereo not given),< 4.52
13,CCOC(=O)Cc1c(C=O)[nH]c2cc(Cl)ccc12,< 4.52
14,O=C(O)c1[nH]c2ccccc2c1CO,< 4.00
15,O=C(O)c1[nH]c2cc(Cl)ccc2c1O,< 4.00
16,CN(C)CCNC(=O)Cc1c(C(=O)NCCN(C)C)[nH]c2cc(Cl)ccc12,< 4.52
17,Cc1ccc2[nH]c(C(=O)O)cc2c1,< 4.00
18,O=C(O)CCCCc1c(C(=O)O)[nH]c2ccccc12,< 4.00
19,CCC(C(=O)O)c1c(C(=O)O)[nH]c2ccccc12 (stereo not given),< 4.00
20,O=C(O)c1cc2cc(F)ccc2[nH]1 [5-FLUOROINDOLE-2-CARBOXYLIC ACID],4.04
21,O=C(O)CCc1c(C(=O)O)[nH]c2ccccc12,< 4.00
22,O=C(O)c1cc2c(O)cccc2[nH]1,< 4.52
23,O=C(O)Cc1cc2ccccc2nc1C(=O)O,< 4.00

# The next lines start with the values.
row,pKi,SMILES
1,5.79,O=C(O)Cc1c(C(=O)O)[nH]c2cc(Cl)ccc12
2,4.99,O=C(Cc1c(C(=O)O)[nH]c2cc(Cl)ccc12)NCCO
3,4.96,O=C(O)Cc1c(C(=O)O)[nH]c2ccc(Cl)cc12
4,< 4.52,CN(C)C(=O)Cc1c(C(=O)O)[nH]c2cc(Cl)ccc12
5,< 4.52,O=C(O)Cc1c(C(=O)O)[nH]c2c(Cl)cccc12
6,< 4.52,CCOC(=O)Cc1c(CO)[nH]c2cc(Cl)ccc12
7,5.17,CCCOC(=O)Cc1c(C(=O)O)[nH]c2cc(Cl)ccc12
8,4.12,O=C1Cc2c([nH]c3cc(Cl)ccc23)C(=O)O1
9,< 4.52,O=C(O)C1Cc2ccccc2N1 (stereo not given)
10,4.53,O=C(O)Cc1c(C(=O)O)[nH]c2ccc(Br)cc12
11,< 4.52,Cc1cc2c(CC(=O)O)c(C(=O)O)[nH]c2cc1Cl
12,4.53,CC(=O)Cc1c(C(=O)O)[nH]c2ccccc12
13,< 4.52,O=C(O)c1cc2c(OCc3ccccc3)cccc2[nH]1
14,< 4.52,O=C(O)Cc1c(CO)[nH]c2cc(Cl)ccc12
15,6.33,CCCNC(=O)Cc1c(C(=O)O)[nH]c2cc(Cl)ccc12
16,6.20,O=C(Cc1c(C(=O)O)[nH]c2cc(Cl)ccc12)NCCc1ccccc1
17,5.93,NC(=O)Cc1c(C(=O)O)[nH]c2cc(Cl)ccc12
18,4.85,O=C(O)Cc1c(C(=O)O)[nH]c2ccc(F)cc12
19,5.41,CC(C)OC(=O)Cc1c(C(=O)O)[nH]c2cc(Cl)ccc12
20,5.08,CCOCCc1c(C(=O)O)[nH]c2cc(Cl)ccc12
21,6.17,CCOC(=O)Cc1c(C(=O)O)[nH]c2cc(Cl)ccc12

# Molecular target: Glutamate NMDA receptor
# Experiment: Inhibition of strychnine-insensitive [3H]MK-801 binding to the N-methyl-D-aspartate glutamate receptor of synaptic plasma membranes(SPM) prepared from rat forebrain
# Assay type: cell-free
# Method in brief: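 Membranes treated with 0.04% v/v Triton X-100 and washed extensively in 50 mM Tris acetate pH 7.4. SPM (0.2–0.4 mg) incubated with 5 nM [3H]MK-801, 10 nM L-glutamate and test compound in the same buffer for 30 min at 25 °C. Samples filtered on 0.05% polyethylenimine-treated GF/B filters and washed four times with cold buffer. Filters scintillation counted; nonspecific binding set with 60 μM MK-801.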
row,pIC50,SMILES
1,5.17,O=C(O)Cc1c(C(=O)O)[nH]c2cc(Cl)ccc12
